ChEMBL document CHEMBL4428023, “1,4-Dihydropyridines Active on the SIRT1/AMPK Pathway Ameliorate Skin Repair and Mitochondrial Function and Exhibit Inhibition of Proliferation in Cancer Cells” (J Med Chem, 2016)
Active and inactive are the calls of the source. The calls are words filed in the database; no cut-off is given here.

Columns and labels:
[1] = biological target: T1, NAD-dependent protein deacetylase sirtuin-1 (Homo sapiens) (UniProt Q96EB6); test: Activation of full-length GST-tagged recombinant human SIRT1 assessed as enzyme activity obtained with subtraction of intrinsic fluorescence using p53-based untagged peptide as substrate at 50 uM after 30 mins by SIRTainty assay
T1 sequence (whole entry): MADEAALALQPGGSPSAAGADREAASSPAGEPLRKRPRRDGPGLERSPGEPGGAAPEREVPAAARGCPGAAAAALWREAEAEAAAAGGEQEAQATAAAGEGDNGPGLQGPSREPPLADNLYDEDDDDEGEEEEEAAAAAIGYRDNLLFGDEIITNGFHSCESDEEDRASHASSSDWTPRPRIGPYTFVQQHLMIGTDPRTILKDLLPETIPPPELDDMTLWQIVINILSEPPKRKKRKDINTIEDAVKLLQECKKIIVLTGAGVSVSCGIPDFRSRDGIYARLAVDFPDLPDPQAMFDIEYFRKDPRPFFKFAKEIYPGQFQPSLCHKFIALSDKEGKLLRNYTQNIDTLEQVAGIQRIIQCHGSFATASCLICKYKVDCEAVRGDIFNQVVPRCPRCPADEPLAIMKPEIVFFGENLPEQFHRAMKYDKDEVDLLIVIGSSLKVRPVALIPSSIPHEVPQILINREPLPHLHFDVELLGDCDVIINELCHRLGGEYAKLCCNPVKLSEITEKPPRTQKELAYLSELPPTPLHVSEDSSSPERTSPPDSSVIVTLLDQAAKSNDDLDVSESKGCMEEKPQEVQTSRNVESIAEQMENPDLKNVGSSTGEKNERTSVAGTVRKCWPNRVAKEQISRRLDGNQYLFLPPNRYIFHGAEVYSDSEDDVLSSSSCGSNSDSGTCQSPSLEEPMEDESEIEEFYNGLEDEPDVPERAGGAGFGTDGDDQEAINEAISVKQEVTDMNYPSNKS

[2] = biological target: T1, NAD-dependent protein deacetylase sirtuin-1 (Homo sapiens); test: Activation of full-length GST-tagged recombinant human SIRT1 assessed as enzyme activity obtained without subtraction of intrinsic fluorescence using p53-based untagged peptide as substrate at 50 uM after 30 mins by SIRTainty assay
[3] = biological target: T1, NAD-dependent protein deacetylase sirtuin-1 (Homo sapiens); test: Activation of SIRT1 in […] at 1 uM by fluorimetric assay; type: cell-free; conditions: HaCaT, TDE = time-dependent effect
[4] = biological target: T1, NAD-dependent protein deacetylase sirtuin-1 (Homo sapiens); test: Activation of SIRT1 in human HaCaT cells assessed as H4K16 deacetylation at 1 uM after 1 hr by Western blotting method; type: cell-based
Outline: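 HaCaT cells treated 1 h at 1 µM, DMSO as solvent control. Cells lysed in Laemmli buffer and immunoblotted for acetyl-H4K16 (1:1000), with total histone H4 as loading control. Bands quantified by densitometry. At least three independent experiments.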

HaCaT [5] = test: Activation of AMPK/SIRT1 in human HaCaT cells assessed as nitric oxide production at 1 uM incubated for 1 hr by DAF-2D staining-based fluorescence assay; type: cell-based
Outline: (§1)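 HaCaT keratinocytes grown in DMEM with 10% FBS and antibiotics. Cells treated 1 h (single-point 1 µM; dose-response at 5, 25, 50 µM). 5 µM DAF-2D added to complete medium. Cells then washed in PBS, trypsinized and analysed by flow cytometry for DAF fluorescence (ex 485/em 538 nm). Read-out is % DAF-positive cells relative to DMSO control.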

[6] = biological target: 3',5'-cyclic-AMP phosphodiesterase 4D (Homo sapiens) (UniProt Q08499); test: Inhibition of recombinant human PDE4D assessed as phosphate release using cAMP as substrate at 50 uM after 60 mins by malachite green assay
3',5'-cyclic-AMP phosphodiesterase 4D (Homo sapiens), sequence (Q08499 whole entry): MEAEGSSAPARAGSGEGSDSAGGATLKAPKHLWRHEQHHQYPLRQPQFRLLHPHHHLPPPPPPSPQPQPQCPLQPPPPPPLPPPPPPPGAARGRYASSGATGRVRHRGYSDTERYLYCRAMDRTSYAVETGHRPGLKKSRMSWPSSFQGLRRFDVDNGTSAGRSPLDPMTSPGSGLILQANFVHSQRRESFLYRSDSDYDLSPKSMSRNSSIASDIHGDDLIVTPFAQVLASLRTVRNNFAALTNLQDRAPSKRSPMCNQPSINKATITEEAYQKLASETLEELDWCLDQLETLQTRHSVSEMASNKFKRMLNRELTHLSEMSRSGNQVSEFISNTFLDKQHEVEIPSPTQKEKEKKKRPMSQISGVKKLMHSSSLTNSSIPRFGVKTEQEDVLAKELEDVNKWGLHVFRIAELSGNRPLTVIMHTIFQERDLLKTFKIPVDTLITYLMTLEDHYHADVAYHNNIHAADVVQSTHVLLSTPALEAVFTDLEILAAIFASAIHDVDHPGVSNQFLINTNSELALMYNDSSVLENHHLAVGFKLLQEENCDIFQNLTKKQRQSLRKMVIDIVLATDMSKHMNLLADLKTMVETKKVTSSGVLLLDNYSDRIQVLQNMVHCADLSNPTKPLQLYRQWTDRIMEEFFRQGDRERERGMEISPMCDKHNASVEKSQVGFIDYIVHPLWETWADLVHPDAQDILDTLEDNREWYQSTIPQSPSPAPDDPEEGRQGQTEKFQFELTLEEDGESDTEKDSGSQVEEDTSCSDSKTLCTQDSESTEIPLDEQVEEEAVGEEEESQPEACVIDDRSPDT
Outline: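 Recombinant human PDE4D (20 mU) in 10 mM Tris-HCl pH 7.4 with cAMP substrate. Compounds at 50 µM in DMSO; rolipram 10 µM as positive control. Incubated 60 min at 37 °C, then phosphate release measured by malachite green absorbance at 620 nm. Mean of three determinations.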

HaCaT [7] = test: Activation of AMPK/SIRT1 in human HaCaT cells assessed as nitric oxide production incubated for 1 hr by DAF-2D staining-based fluorescence assay; type: cell-based
Outline: as §1

Mus musculus [8] = test: Wound healing activity in CD1 mouse assessed as decrease in epithelial gap at 1 uM administered topically on wound everyday for 14 days by biopsy punch assay; type: functional, organism-based
Outline: (§2)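 Male CD1 mice, 8 weeks old, anaesthetized i.p. with medetomidine 1 mg/kg plus ketamine 75 mg/kg, then biopsy-punch wounded. Compound (1 µM) in 20 µL saline applied directly to the wound daily for 14 days; solvent-treated group as control. Epithelial gap and % wound closure followed over time.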

Mus musculus [9] = test: Wound healing activity in CD1 mouse assessed as increased wound closure at 1 uM administered topically on wound everyday for 14 days by biopsy punch assay; type: functional, organism-based
Outline: as §2

Compound | Activity [1] [%] | Activity [2] [%] | further results
CCOC(=O)C1=CN(C(=O)c2ccccc2)C=C(C(=O)OCC)C1c1ccc(Cl)cc1 | 191 | 231 | –
NC(=O)C1=CN(Cc2ccccc2)C=C(C(N)=O)C1c1cccc2ccccc12 | – | 145 | –
NC(=O)C1=CN(Cc2ccccc2)C=C(C(=O)O)C1c1ccccc1 (centres undefined) | 160 | 149 | –
CCOC(=O)C1=CN(C(=O)c2cnccn2)C=C(C(=O)OCC)C1c1ccccc1 | 171 | 242 | –
CCOC(=O)C1=CN(C(=O)c2ccccc2)C=C(C(=O)OCC)C1c1ccc(OC)cc1 | 131 | 173 | –
NC(=O)C1=CN(Cc2ccccc2)C=C(C(N)=O)C1c1ccc2ccccc2c1 | 67 | 128 | –
O=C(O)C1=CN(Cc2ccccc2)C=C(C(=O)O)C1c1ccc2ccccc2c1 | – | 116 | –
CCOC(=O)C1=CN(C(=O)c2ccccc2)C=C(C(=O)OCC)C1c1ccccc1OC | 127 | 170 | –
CCOC(=O)C1=CN(Cc2ccccc2)C=C(C(=O)OCC)C1c1cccc2ccccc12 | – | 187 | –
CCOC(=O)C1=CN(C(=O)c2ccccc2)C=C(C(=O)OCC)C1c1cccc(C)c1 | 140 | 186 | –
CCOC(=O)C1=CN(C(=O)c2ccccc2)C=C(C(=O)OCC)C1c1ccccc1Cl | 143 | 184 | –
NC(=O)C1=CN(Cc2ccccc2)C=C(C(N)=O)C1c1ccco1 | 62 | 77 | –
CCOC(=O)C1=CN(C(=O)c2ccccc2)C=C(C(=O)OCC)C1c1cccc(Cl)c1 | 127 | 163 | –
CCOC(=O)C1=CN(C(=O)c2cnc3ccccc3n2)C=C(C(=O)OCC)C1c1ccccc1 | 165 | 206 | –
O=C(O)C1=CN(Cc2ccccc2)C=C(C(=O)O)C1c1cccs1 | 21 | 21 | –
NC(=O)C1=CN(Cc2ccccc2)C=C(C(N)=O)C1c1cccs1 | 49 | 55 | –
N#CC1=CN(Cc2ccccc2)C=C(C#N)C1c1ccccc1 | 152 | 193 | –
CCOC(=O)C1=CN(Cc2ccccc2)C=C(C(=O)O)C1c1ccccc1 (centres undefined) | 105 | 196 | –
Oc1ccc(/C=C/c2cc(O)cc(O)c2)cc1 | – | – | Activity [3]: Tde; Activity [4]: Active
CCOC(=O)C1=CN(S(=O)(=O)c2ccccc2)C=C(C(=O)OCC)C1c1ccccc1 | 130 | 169 | –
O=C(O)C1=CN(Cc2ccccc2)C=C(C(=O)O)C1c1ccsc1 | 45 | 56 | –
CC1=C(C(=O)O)C(c2ccccc2)C(C(=O)O)=C(C)N1Cc1ccccc1 | 102 | 103 | –
NC(=O)C1=CN(Cc2ccccc2)C=C(C(N)=O)C1c1ccc(-c2ccccc2)cc1 | – | 96 | –
CC1=C(C(N)=O)C(c2ccccc2)C(C(N)=O)=C(C)N1Cc1ccccc1 | 110 | 110 | –
O=C(Nc1ccccc1-c1cn2c(CN3CCNCC3)csc2n1)c1cnc2ccccc2n1 | – | 209 | –
O=C(O)C1=CN(Cc2ccccc2)C=C(C(=O)O)C1c1cc2ccccc2s1 | 7 | 38 | –
CCOC(=O)C1=CN(Cc2ccccc2)C=C(C(=O)OCC)C1c1cncs1 | 133 | 221 | –

Compound | Activity [1] [%] | Activity [2] [%] | further results
O=C(O)C1=CN(Cc2ccccc2)C=C(C(=O)O)C1c1cccc2ccccc12 | 94 | 108 | –
CCOC(=O)C1=CN(Cc2ccccc2)C=C(C(=O)OCC)C1c1nccs1 | 282 | 300 | Activity (HaCaT [5]): Active
O=C(O)C1=CN(Cc2ccccc2)C=C(C(=O)O)C1c1cncs1 | 128 | 172 | –
NC(=O)C1=CN(Cc2ccccc2)C=C(C(N)=O)C1c1cnc2ccccc2c1 | 147 | 197 | –
CCOC(=O)C1=CN(Cc2ccccc2)C=C(C(=O)OCC)C1c1ccco1 | 64 | 294 | inhibition [6]: inactive; Activity (HaCaT [5]): Active; Activity (HaCaT [7]): Dose-dependent effect; Activity [3]: Tde; Activity [4]: Active; Activity (Mus musculus [8]): Active; Activity (Mus musculus [9]): Active
O=C(O)C1=CN(Cc2ccccc2)C=C(C(=O)O)C1c1nccs1 | 132 | 174 | –
CCOC(=O)C1=CN(C(=O)c2cccc3ccccc23)C=C(C(=O)OCC)C1c1ccccc1 | – | 179 | –
NC(=O)C1=CN(Cc2ccccc2)C=C(C(N)=O)C1c1cncs1 | 165 | 194 | –
CCOC(=O)C1=CN(Cc2ccccc2)C=C(C(=O)OCC)C1c1ccccc1 | 164 | 217 | inhibition [6]: inactive; Activity (HaCaT [5]): Active; Activity [4]: Active
NC(=O)C1=CN(Cc2ccccc2)C=C(C(N)=O)C1c1nccs1 | 188 | 231 | –
CCOC(=O)C1=CN(C(=O)c2ccccc2)C=C(C(=O)OCC)C1c1ccc(C)cc1 | 103 | 144 | –
CCOC(=O)C1=CN(C(=O)c2ccccc2)C=C(C(=O)OCC)C1c1ccccc1C | 140 | 183 | –
NC(=O)C1=CN(Cc2ccccc2)C=C(C(N)=O)C1c1cc2ccccc2s1 | 37 | 127 | –
O=C(O)C1=CN(Cc2ccccc2)C=C(C(=O)O)C1c1cnc2ccccc2c1 | 167 | 209 | –
CCOC(=O)C1=CN(C(=O)OCc2ccccc2)C=C(C(=O)OCC)C1c1ccccc1 | 158 | 206 | –
CCOC(=O)C1=CN(C(=O)c2ccccc2)C=C(C(=O)OCC)C1c1cccc(OC)c1 | 117 | 156 | –
CCOC(=O)C1=CN(Cc2ccccc2)C=C(C(=O)OCC)C1c1cnc2ccccc2c1 | 283 | 324 | Activity (HaCaT [5]): Active
O=C(O)C1=CN(Cc2ccccc2)C=C(C(=O)O)C1c1ccc(-c2ccccc2)cc1 | 285 | 285 | inhibition [6]: inactive
CCOC(=O)C1=CN(Cc2ccccc2)C=C(C(=O)OCC)C1c1cc2ccccc2s1 | 39 | 139 | –
CCOC(=O)C1=CN(Cc2ccccc2)C=C(C(=O)OCC)C1c1cccs1 | 117 | 246 | –
CCOC(=O)C1=CN(C(=O)c2ccc3ccccc3c2)C=C(C(=O)OCC)C1c1ccccc1 | 207 | 235 | inhibition [6]: inactive
NC(=O)C1=CN(Cc2ccccc2)C=C(C(N)=O)C1c1ccsc1 | 97 | 218 | –
CCOC(=O)C1=C(C)N(Cc2ccccc2)C(C)=C(C(=O)OCC)C1c1ccccc1 | 114 | 114 | –
CCOC(=O)C1=CN(Cc2ccccc2)C=C(C(N)=O)C1c1ccccc1 (centres undefined) | 108 | 198 | –
CCOC(=O)C1=CN(Cc2ccccc2)C=C(C(=O)OCC)C1c1ccc2ccccc2c1 | 100 | 282 | –
CCOC(=O)C1=CN(Cc2ccccc2)C=C(C(=O)OCC)C1c1ccc(-c2ccccc2)cc1 | 61 | 61 | –
